Laboratory results published in ChEMBL document CHEMBL1141248, “Filiasparosides A-D, cytotoxic steroidal saponins from the roots of Asparagus filicinus” (J Nat Prod, 2007).
Converted amounts (≈) assume the structure as drawn.

Key:
A549 = assay: Cytotoxicity against human A549 cells after 2 days; assay type: functional, cell-based; conditions: A549, 48 h
Outline: (§1)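 Growth inhibition under continuous exposure for 2 days. Stock solutions were made in DMSO and kept at -70 °C, then diluted into culture medium to a final DMSO of ≤1% (v/v). EC50 was taken as the concentration giving 50% growth inhibition.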

MCF7 = assay: Cytotoxicity against human MCF7 cells after 2 days; assay type: functional, cell-based; conditions: MCF7, 48 h; outline: as §1

| Compound | EC50 (A549) [µg/mL] | EC50 (MCF7) [µg/mL] |
| --- | --- | --- |
| C[C@H]1CC[C@@]2(OC1)O[C@H]1C[C@H]3[C@@H]4CC[C@@H]5C[C@@H](O[C@@H]6O[C@H](CO)[C@@H](O[C@@H]7O[C@@H](C)[C@H](O)[C@@H](O)[C@H]7O)[C@H](O)[C@H]6O[C@H]6OC[C@H](O)[C@@H](O)[C@@H]6O)CC[C@]5(C)[C@H]4CC[C@]3(C)[C@H]1[C@@H]2C | 2.3 (≈ 2.68 µM) | 3 (≈ 3.5 µM) |
| C[C@H]1CC[C@@]2(OC1)O[C@H]1C[C@H]3[C@@H]4CC[C@@H]5C[C@@H](O[C@@H]6O[C@H](CO)[C@@H](O[C@@H]7OC[C@@H](O)[C@H](O)[C@H]7O)[C@H](O)[C@H]6O)CC[C@]5(C)[C@H]4CC[C@]3(C)[C@H]1[C@@H]2C [ASPAFILIOSIDE A] | 9.4 (≈ 13.2 µM) | > 20 |
| C[C@H]1CC[C@@]2(OC1)O[C@H]1C[C@H]3[C@@H]4CC[C@@H]5C[C@@H](O[C@@H]6O[C@H](CO[C@@H]7OC[C@H](O)[C@H](O)[C@H]7O)[C@@H](O)[C@H](O)[C@H]6O)CC[C@]5(C)[C@H]4CC[C@]3(C)[C@H]1[C@@H]2C [FILIASPAROSIDE D] | 2.4 (≈ 3.38 µM) | 10.3 (≈ 14.5 µM) |
| C[C@@H]1CC[C@@]2(OC1)O[C@H]1C[C@H]3[C@@H]4CC[C@H]5C[C@@H](O[C@@H]6O[C@H](CO[C@@H]7OC[C@H](O)[C@H](O)[C@H]7O)[C@@H](O)[C@H](O)[C@H]6O)CC[C@]5(C)[C@H]4CC(=O)[C@]3(C)[C@H]1[C@@H]2C [FILIASPAROSIDE B] | 16.4 (≈ 22.6 µM) | 16.8 (≈ 23.2 µM) |
| C[C@@H]1CC[C@@]2(OC1)O[C@H]1C[C@H]3[C@@H]4CC[C@H]5C[C@@H](O[C@@H]6O[C@H](CO[C@@H]7OC[C@H](O)[C@H](O)[C@H]7O)[C@@H](O[C@@H]7OC[C@@H](O)[C@H](O)[C@H]7O)[C@H](O)[C@H]6O)CC[C@]5(C)[C@H]4CC(=O)[C@]3(C)[C@H]1[C@@H]2C [FILIASPAROSIDE A] | 13.3 (≈ 15.5 µM) | 11.2 (≈ 13.1 µM) |
| COc1cc([C@@H]2c3cc4c(cc3[C@@H](O[C@@H]3O[C@@H]5CO[C@@H](C)O[C@H]5[C@H](O)[C@H]3O)[C@H]3COC(=O)[C@H]23)OCO4)cc(OC)c1O [ETOPOSIDE] | 0.8 (≈ 1.36 µM) | 2.8 (≈ 4.76 µM) |
